Measurements taken from ChEMBL document CHEMBL4017489, “Design, Synthesis, and Evaluation of New Selective NM23-H2 Binders as c-MYC Transcription Inhibitors via Disruption of the NM23-H2/G-Quadruplex Interaction” (J Med Chem, 2017).
The source made the active and inactive calls. The calls are words filed in the database; no cut-off is given here.

Legend:
SiHa [1] = test: Induction of apoptosis in human SiHa cells assessed as late apoptotic cells at 2 uM after 48 hrs by Annexin V-FITC/propidium iodide based flow cytometric analysis (reference value: 0.7 %); assay type: functional
SiHa [2] = test: Cell cycle arrest in human SiHa cells assessed as accumulation at G2/M phase at 2 uM after 6 hrs by propidium iodide staining based flow cytometry (reference value: 39 %); assay type: functional
How it was run: (§1)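 SiHa cells (2.0 × 10^5 per well) plated 24 h, then exposed to 2 μM compound or left untreated for 3, 6, 9, 12, 24, 36 or 48 h. Cells washed in PBS, fixed overnight in ice-cold 70% ethanol, treated with 20 μg/mL RNase A for 30 min at 37 °C, stained with PI, and read by flow cytometry at 488 nm. Phase percentages compared with untreated control; at least three experiments.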

[3] = target: Nucleoside diphosphate kinase B (Homo sapiens, UniProt P22392, G113F); test: Binding affinity to NM23-H2 G113F mutant (unknown origin) by SPR analysis
Chain of Nucleoside diphosphate kinase B (Homo sapiens, UniProt P22392, G113F) (P22392 whole entry G113F): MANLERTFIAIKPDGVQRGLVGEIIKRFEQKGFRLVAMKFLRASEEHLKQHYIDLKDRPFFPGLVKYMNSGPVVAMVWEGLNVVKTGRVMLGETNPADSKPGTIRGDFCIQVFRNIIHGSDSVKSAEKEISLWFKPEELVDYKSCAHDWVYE

[4] = target: T1, Nucleoside diphosphate kinase B (Homo sapiens, UniProt P22392, D54A); test: Binding affinity to N-terminal NT-647-NHS labeled NM23-H2 D54A mutant (unknown origin) after 30 mins by MST analysis
T1 sequence (P22392 whole entry D54A): as the sequence (P22392 whole entry G113F) above, with D54A, F113G counted along it

[5] = target: T2, Nucleoside diphosphate kinase B (Homo sapiens, UniProt P22392); test: Binding affinity to NM23-H2 in human SiHa cells assessed as disruption of protein interaction with c-myc G-quadruplex DNA by measuring decrease in c-MYC protein expresson at 1 to 2 uM after 48 hrs by Western blot analysis; assay type: cell-based
T2 sequence (P22392 whole entry): as the sequence (P22392 whole entry G113F) above, with F113G counted along it
How it was run: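 SiHa cells treated 48 h; lysates (30 μg) on 10% SDS-PAGE, nitrocellulose, anti-c-MYC overnight at 4 °C, HRP secondary, chemiluminescence; β-actin internal control; three repeats.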

SiHa [6] = test: Induction of apoptosis in human SiHa cells assessed as necrotic cells at 1 uM after 48 hrs by Annexin V-FITC/propidium iodide based flow cytometric analysis (reference value: 0.3%); assay type: functional
SiHa [7] = test: Induction of apoptosis in human SiHa cells assessed as necrotic cells at 2 uM after 48 hrs by Annexin V-FITC/propidium iodide based flow cytometric analysis (reference value: 0.3%); assay type: functional
[8] = target: Nucleoside diphosphate kinase B (Homo sapiens, UniProt P22392, H118F); test: Binding affinity to N-terminal NT-647-NHS labeled NM23-H2 H118F mutant (unknown origin) after 30 mins by MST analysis
Chain of Nucleoside diphosphate kinase B (Homo sapiens, UniProt P22392, H118F) (P22392 whole entry H118F): as the sequence (P22392 whole entry G113F) above, with F113G, H118F counted along it

[9] = Antiproliferative activity against mouse primary mesangial cells at 4 uM up to 100 hrs by real-time cellular activity assay; assay type: cell-based; conditions: primary mesangial cell
How it was run: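 Impedance-based real-time cell analysis at 37 °C, 5% CO2: 100 μL of 20 000 cells/mL added over medium background, settled 20 min, dosed after 24 h; read every 2 min for 2 h, then every 15 min to end; three repeats.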

SiHa [10] = test: Cell cycle arrest in human SiHa cells assessed as accumulation at sub-G1 phase at 2 uM after 12 hrs by propidium iodide staining based flow cytometry relative to control; assay type: functional; how it was run: as §1
SiHa [11] = test: Cell cycle arrest in human SiHa cells assessed as accumulation at S phase at 2 uM after 48 hrs by propidium iodide staining based flow cytometry (reference value: 13 %); assay type: functional; how it was run: as §1
SiHa [12] = test: Cell cycle arrest in human SiHa cells assessed as accumulation at S phase at 2 uM after 6 hrs by propidium iodide staining based flow cytometry (reference value: 13 %); assay type: functional; how it was run: as §1
[13] = target: T1, Nucleoside diphosphate kinase B; test: Binding affinity to NM23-H2 D54A mutant (unknown origin) by SPR analysis
SiHa [14] = test: Antitumor activity against human SiHa cells xenografted in BALB/C nude mouse assessed as tumor growth inhibition at 2.5 to 5 mg/kg, ip administered daily; assay type: functional, organism-based; conditions: TDE = time-dependent effect
How it was run: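 SiHa cells implanted in the right armpit of BALB/C-nu/nu mice. At a tumour size of about 50 mm3, mice were randomised (n = 8/group) to vehicle, 2.5 or 5.0 mg/kg compound, or doxorubicin 1.0 mg/kg, given ip daily for 3 weeks. Tumour volume was followed, then tumours were excised and weighed and body weight recorded. Mean ± SEM, t test against vehicle.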

SiHa [15] = test: Cell cycle arrest in human SiHa cells assessed as accumulation at S phase at 2 uM after 9 hrs by propidium iodide staining based flow cytometry (reference value: 13 %); assay type: functional; how it was run: as §1
SiHa [16] = test: Antitumor activity against human SiHa cells xenografted in BALB/C nude mouse assessed as tumor weight at 5 mg/kg, ip administered daily after 3 weeks (reference value: 511.6 mg); assay type: functional
[17] = system: Nucleoside diphosphate kinase B (Homo sapiens), P22392 [F60A]; test: Binding affinity to NM23-H2 F60A mutant (unknown origin) up to 50 uM by SPR analysis
Chain of Nucleoside diphosphate kinase B (Homo sapiens), P22392 [F60A] (P22392 whole entry F60A): as the sequence (P22392 whole entry G113F) above, with F60A, F113G counted along it

[18] = target: T2, Nucleoside diphosphate kinase B; test: Binding affinity to NM23-H2 in human SiHa cells assessed as decrease in NM23-H2 to c-myc G-quadruplex DNA interaction after 9 hrs by Chromatin immunoprecipitation assay; assay type: cell-based
How it was run: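 SiHa cells treated 9 h; chromatin immunoprecipitated overnight at 4 °C with anti-NM23-H2 (3 μg), rabbit IgG control; c-MYC promoter fragment PCR-amplified, gel bands normalized to input, untreated set 100%; three repeats.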

SiHa [19] = test: Cell cycle arrest in human SiHa cells assessed as accumulation at sub-G1 phase at 2 uM after 48 hrs by propidium iodide staining based flow cytometry relative to control; assay type: functional; how it was run: as §1
SiHa [20] = test: Cell cycle arrest in human SiHa cells assessed as accumulation at G2/M phase at 2 uM after 36 hrs by propidium iodide staining based flow cytometry (reference value: 39 %); assay type: functional; how it was run: as §1
SiHa [21] = test: Induction of apoptosis in human SiHa cells assessed as early apoptotic cells at 1 uM after 48 hrs by Annexin V-FITC/propidium iodide based flow cytometric analysis (reference value: 1.4 %); assay type: functional
[22] = target: T2, Nucleoside diphosphate kinase B; test: Binding affinity to NM23-H2 (unknown origin) assessed as reduction in protein interaction with Pu22 c-myc G-quadruplex DNA after 1 hr by EMSA
SiHa [23] = test: Antitumor activity against human SiHa cells xenografted in BALB/C nude mouse assessed as tumor growth inhibition at 5 mg/kg, ip administered daily after 3 weeks relative to control; assay type: functional; conditions: 504 h, read-out: TGI
Mus musculus = test: Toxicity in BALB/C nude mouse xenografted with human SiHa cells assessed as pain at 2.5 to 5 mg/kg, ip administered daily after 3 weeks; assay type: organism-based; conditions: in vivo, 504 h
How it was run: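 SiHa cells implanted in the right armpit of BALB/c nu/nu mice. At approximately 50 mm3, mice randomized (n = 8/group) to vehicle, compound 2.5 or 5.0 mg/kg, or doxorubicin 1.0 mg/kg, given ip daily for 3 weeks. Body weight and signs of pain, distress or discomfort monitored; tumors excised and weighed. Data given as mean ± SEM, t test against vehicle.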

SiHa [24] = test: Cell cycle arrest in human SiHa cells assessed as accumulation at G2/M phase at 2 uM after 3 hrs by propidium iodide staining based flow cytometry (reference value: 39%); assay type: functional
How it was run: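 SiHa cells plated 24 h, treated at 2 μM for 3–48 h; fixed in ice-cold 70% ethanol overnight, RNase A 20 μg/mL 37 °C 30 min, PI-stained, flow cytometry at 488 nm; phase percentages quantified; at least three experiments.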

Kd [3]: 15.5 µM
Kd [4]: 4.6 µM
Activity [5]: Active
Kd [8]: 7.7 µM
Kd [13]: 18.4 µM
Activity [17]: inactive
Activity [18]: Dose-dependent effect
Activity [22]: Dose-dependent effect
Compound: CN(C)CCCNc1cc2nc3n(c(=O)c2cc1F)CC/C3=C\c1ccc(OCc2ccccc2)cc1O
Activity (SiHa [1]): 90.3%
Activity (SiHa [2]): 26%
Activity (SiHa [6]): 1.3%
Activity (SiHa [7]): 2.2%
Activity [9]: Toxic
Activity (SiHa [10]): 8%
Activity (SiHa [11]): 0%
Activity (SiHa [12]): 12%
TGI (SiHa [14]): Tde
Activity (SiHa [15]): 12%
Activity (SiHa [16]): 180.1 mg
Activity (SiHa [19]): 100%
Activity (SiHa [20]): 0%
Activity (SiHa [21]): 80.7%
inhibition in vivo at 5 mg/kg (SiHa [23]): 64.8%
Activity (Mus musculus): Non-Toxic
Activity (SiHa [24]): 38%
